Experimental findings from ChEMBL document CHEMBL1159009, “Anti-influenza virus effect of some propolis constituents and their analogues (esters of substituted cinnamic acids)” (J Nat Prod, 1992) are described below.

For one data set, the system named is Influenza A virus. Kind of data set: microbe, parasite or virus in culture. In kind it is functional, Chorioallantoic membrane. The conditions noted are these: A/Puerto Rico/8/1934(H1N1), 48 h.
The nature of data set [1]: Toxicity in hen chorioallantoic membrane assessed as maximum tolerable concentration causing no morphological changes. More on the design: species or system Gallus gallus. Conditions: chicken, read-out: Activity. The method, boiled down:
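Surviving chorioallantoic membrane cultures (membranes only) from 11-13-day-old embryonated hen's eggs were exposed to increasing concentrations and followed for 72 h. MTC was the highest concentration causing no morphological changes in the CAM.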

Data set [2] relates to Influenza A virus H3N2. Nature of the data set: microbe, parasite or virus in culture. Type of data set: functional, Influenza A virus (A/Hong Kong/1/1968(H3N2)), Chorioallantoic membrane. The conditions noted are these: 48 h.
The test system of data set [3] is Influenza A virus H3N2. Type of data set: functional, Influenza A virus (A/Hong Kong/1/1968(H3N2)), Chorioallantoic membrane.
Data set [4] concerns Influenza A virus H3N2. Nature of the data set: Antiviral activity against influenza A virus (A/Hong Kong/1/1968(H3N2)) infected in hen eggs assessed as hemagglutinination titre level at 2.5 mg/ml. In kind it is functional. Put shortly: (§1)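 11-day-old embryonated hen's eggs received 0.2 ml of substance 1 h before infection with A/Hong Kong/1/68 (H3N2) from allantoic fluid. Read-out was the mean geometrical hemagglutination titer, compared with a virus control for each dose.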

Data set [5] has as its system Influenza A virus H3N2. In kind it is functional, Influenza A virus (A/Hong Kong/1/1968(H3N2)), Chorioallantoic membrane. The source holds these as a separate data set.
The test system of data set [6] is Influenza A virus H3N2. In kind it is functional, Influenza A virus (A/Hong Kong/1/1968(H3N2)), Chorioallantoic membrane. The source holds these as a separate data set.
In data set [7] the test system is Influenza A virus H3N2. Nature of the data set: Antiviral activity against influenza A virus (A/Hong Kong/1/1968(H3N2)) infected in hen eggs assessed as hemagglutinination titre level at 5 mg/ml. Type of data set: functional. The method, boiled down:
as §1

In data set [8] the test system is Influenza A virus H3N2. In kind it is functional, Influenza A virus (A/Hong Kong/1/1968(H3N2)), Chorioallantoic membrane. The source holds these as a separate data set.
In data set [9] the test system is Influenza A virus H3N2. In kind it is functional, Influenza A virus (A/Hong Kong/1/1968(H3N2)), Chorioallantoic membrane. The source holds these as a separate data set.
Data set [10] concerns Influenza A virus H3N2. Type of data set: functional, Influenza A virus (A/Hong Kong/1/1968(H3N2)), Chorioallantoic membrane. This is another data set of the same source.
Data set [11] in a line: Toxicity in hen egg assessed as maximum tolerable concentration causing no morphological changes. More on the design: species or system Gallus gallus. Conditions: chicken, read-out: Activity.
Data set [12] concerns Influenza A virus H3N2. In kind it is functional, Influenza A virus (A/Hong Kong/1/1968(H3N2)), Chorioallantoic membrane. This is another data set of the same source.
Data set [13] deals with Influenza A virus H3N2. Nature of the data set: Antiviral activity against influenza A virus (A/Hong Kong/1/1968(H3N2)) infected in hen eggs assessed as hemagglutinination titre level at 1 mg/ml. Type of data set: functional. The method, boiled down: as §1

≈ marks a conversion by molar mass, not a printed value. Some results are limits rather than exact numbers.

In the case of `O=C(/C=C/c1ccc(O)c(O)c1)OCc1ccccc1` [BENZYL CAFFEATE], the values for the MIC against Influenza A virus and in the data set on Influenza A virus H3N2 [2] were more than 50 µg/mL and 25 µg/mL (≈ 92.5 µM), respectively. The MNTC in data set [1] stood at 50 µg/mL.
Consider `COc1cc(/C=C/C(=O)OCCC(C)C)ccc1O` [ISOPENTYL FERULATE], for which the deltalog10CCID50 with Influenza A virus H3N2 [3] was more than 2.5; in the data set on Influenza A virus H3N2 [5], 2; with Influenza A virus H3N2 [8], 2. Besides, the Activity in the data set with Influenza A virus H3N2 [4] was 7.35; in the data set with Influenza A virus H3N2 [7], 6.45; in the data set on Influenza A virus H3N2 [13] it was 9.4. Moreover, the log10CCID50 in the data set with Influenza A virus H3N2 [6] is less than 1; in the data set with Influenza A virus H3N2 [9], 1.5; in the data set with Influenza A virus H3N2 [10], 3; in the data set on Influenza A virus H3N2 [12] it was 1.5. The results for the MIC in the data set on Influenza A virus and with Influenza A virus H3N2 [2] were more than 200 µg/mL and 50 µg/mL (≈ 189 µM), respectively. The MNTC in data set [11] was 10000 µg/mL; in data set [1], 400 µg/mL.
`O=C(/C=C/c1ccc(O)c(O)c1)OCCc1ccccc1` [CAFFEIC ACID PHENETHYL ESTER]: the MIC is 50 µg/mL (≈ 176 µM) in the data set with Influenza A virus and 25 µg/mL (≈ 87.9 µM) in the data set on Influenza A virus H3N2 [2]. Further, in data set [1], the MNTC is 50 µg/mL.
For `COc1cc(/C=C/C(=O)OCc2ccccc2)ccc1O` [BENZYL FERULATE], the MIC against Influenza A virus and in the data set with Influenza A virus H3N2 [2] was more than 50 µg/mL in each case. For the same compound, in data set [1], the MNTC was 50 µg/mL.
In the case of `CC(C)CCOC(=O)/C=C/c1ccc(O)c(O)c1`, the MIC in the data set on Influenza A virus and against Influenza A virus H3N2 [2] was 25 µg/mL (≈ 99.9 µM) each time. In data set [1], the MNTC is 50 µg/mL.
Take `COc1cc(/C=C/C(=O)OCCc2ccccc2)ccc1O`: the MIC in the data set on Influenza A virus and with Influenza A virus H3N2 [2] was more than 50 µg/mL each time. In [1], the MNTC amounted to 50 µg/mL.
